Laboratory results: ChEMBL document CHEMBL1154522, “Aryl sulfamates are broad spectrum inactivators of sulfatases: effects on sulfatases from various sources” (Bioorg Med Chem Lett, 2009)

Columns and labels:
[1] = substrate: O=[N+]([O-])c1ccc(OS(=O)(=O)O)cc1; assay: Activity at Pseudomonas aeruginosa recombinant arylsulfatase A expressed in Escherichia coli
Outline: (§1)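 Hydrolysis of potassium 4-nitrophenyl sulfate followed by release of 4-nitrophenol; Vmax is expressed per mg protein and Km in mM; Vmax/Km is derived from these.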

[2] = substrate: O=[N+]([O-])c1ccc(OS(=O)(=O)O)cc1; assay: Activity at Pseudomonas aeruginosa recombinant arylsulfatase A expressed in Escherichia coli assessed per mg of protein; outline: as §1

B1: Arylsulfatase (Pseudomonas aeruginosa (strain ATCC 15692 / PAO1 / 1C / PRS 101 / LMG12228)), P51691 (protein)
chain: MSKRPNFLVIVADDLGFSDIGAFGGEIATPNLDALAIAGLRLTDFHTASTCSPTRSMLLTGTDHHIAGIGTMAEALTPELEGKPGYEGHLNERVVALPELLREAGYQTLMAGKWHLGLKPEQTPHARGFERSFSLLPGAANHYGFEPPYDESTPRILKGTPALYVEDERYLDTLPEGFYSSDAFGDKLLQYLKERDQSRPFFAYLPFSAPHWPLQAPREIVEKYRGRYDAGPEALRQERLARLKELGLVEADVEAHPVLALTREWEALEDEERAKSARAMEVYAAMVERMDWNIGRVVDYLRRQGELDNTFVLFMSDNGAEGALLEAFPKFGPDLLGFLDRHYDNSLENIGRANSYVWYGPRWAQAATAPSRLYKAFTTQGGIRVPALVRYPRLSRQGAISHAFATVMDVTPTLLDLAGVRHPGKRWRGREIAEPRGRSWLGWLSGETEAAHDENTVTGWELFGMRAIRQGDWKAVYLPAPVGPATWQLYDLARDPGEIHDLADSQPGKLAELIEHWKRYVSETGVVEGASPFLVR
Km [1]: 0.77 µM | Vmax [2]: 6.1 mmol/min/mg
